Many of the other results were omitted from the sample, so hits are more common in it than they were.
INS-1E rescue = rescue of cytokine-induced death in INS-1E beta cells; INS-1E cytokine-induced death, ATP luminescence, 48 h; normalised: neutral wells 0, positive control 100; protection from cytokine-induced ATP loss, % at 10 µM; actives 0.1% (n = 20,000); AID 488910;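 active means mean replicate protection from cytokine-induced ATP loss at least 50% and at least 75% of replicates each reaching 50%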
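Material: INS-1E rat cells; Quantity: 8000 cells/well; Buffer or medium: phenol-red-free RPMI with 5% fetal bovine serum; Probe or stimulus: cytokine cocktail of IFN-γ, TNF-α and IL-1β; Compound dosing: single test concentration per compound, delivered by pin transfer; Incubation: 48 h co-treatment, 10 min post-lysis read; Signal: CellTiter-Glo luminescence.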
A1 apoptosis 2 = compounds inhibiting A1, read as caspase activation; MEF A1-2A-BIM cells, caspase-Glo luminescence, 3 h; percent of clofoctol response, DMSO zero; caspase activation, % (no concentration beside the values); 24,000 tested, under 10 active; AID 2465; in the data active means caspase activation above about 5.9%
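Evaluation: Caspase-3/7 activity from luminescence increase | Assay system: A1-2A-BIM mouse embryonic fibroblasts | Quantity: 2500 MEF cells/well | Medium: RPMI-1640 plus 10% FBS | Detection: Caspase-Glo 3/7 luminescence, 1 h at room temperature | Dosing: 50 nL compound per well, pinned | Timing: Cells settled overnight, compound exposure 3 h at 37 °C, 5% CO2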
T cruzi intra = inhibitors of intracellular Trypanosoma cruzi; activity score (inhibition), % at 5.01 µM; intracellular Trypanosoma cruzi in host cells, plate reader; actives 4.9% (n = 22,000); AID 651903; in the data active means activity score above about 55%;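 further: parasites and compound incubated about four days before reading; 0% = median of neutral control wells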
Numbers without * were called inactive; ? = inconclusive; . = not tested or not shown.

SMILES	INS-1E rescue	A1 apoptosis 2	T cruzi intra
C[C@@H]1CN([C@H](C)CO)C(=O)c2cccc(NC(=O)c3ccc(-c4nccs4)cc3)c2O[C@@H]1CN(C)Cc1ccc(C(F)(F)F)cc1	-23	1	44
C[C@@H]1CN([C@H](C)CO)C(=O)c2cc(NS(=O)(=O)c3ccccc3)ccc2O[C@@H]1CN(C)Cc1ccc(Cl)c(Cl)c1	-2	.	-8
C[C@@H]1CN([C@@H](C)CO)C(=O)c2cccc(NC(=O)c3nc4ccccc4s3)c2O[C@@H]1CN(C)CC1CCCCC1	-48	.	76*
COc1ccc(NC(=O)Nc2ccc3c(c2)C(=O)N([C@@H](C)CO)C[C@@H](C)[C@@H](CN(C)CC2CCCCC2)OCCCC[C@H](C)O3)cc1	.	1	.
COc1ccc(/C=N/NC(=O)c2ccccc2O)cc1OC	-28	1	-9
C[C@H](CO)N1C[C@H](C)[C@@H](CN(C)S(=O)(=O)c2ccc(F)cc2)Oc2c(NC(=O)Nc3ccc(C(F)(F)F)cc3)cccc2C1=O	-33	2	57*
N#Cc1ccc(/C=N/NC(=O)CCCCC(=O)NO)cc1	-4	0	5
C[C@@H]1CCCCO[C@@H](CN(C)Cc2ccccc2)[C@@H](C)CN([C@H](C)CO)C(=O)c2cc(NC(=O)Nc3ccc(F)cc3)ccc2O1	-13	.	62*
CCN(CC)c1ccc(/C=N/NC(=O)CCCCCCC(=O)Nc2ccccc2O)c(O)c1	-8	0	66*
C[C@H](CO)N1C[C@H](C)[C@H](CN(C)Cc2ccc(Cl)c(Cl)c2)Oc2c(NC(=O)Nc3ccc(F)cc3)cccc2C1=O	-11	.	0
C[C@H](CO)N1C[C@H](C)[C@H](CN(C)S(=O)(=O)c2ccccc2)Oc2ccc(NC(=O)Nc3ccc(C(F)(F)F)cc3)cc2CC1=O	-68	.	77*
C[C@@H]1CN([C@H](C)CO)C(=O)c2cccc(NC(=O)c3nc4ccccc4s3)c2O[C@H]1CN(C)C(=O)Nc1ccc(C(F)(F)F)cc1	-2	1	61*
NC(=O)[C@H]1[C@@H]2C(=O)O[C@@H](c3ccccc3)[C@@H](c3ccccc3)N2[C@@H](c2ccc(O)cc2)[C@]12C(=O)Nc1ccc(C#CC3=CCCCC3)cc12	.	0	.
C[C@@H]1CN([C@@H](C)CO)C(=O)Cc2cc(NC(=O)Nc3ccc4c(c3)OCO4)ccc2O[C@@H]1CN(C)C(=O)Nc1ccc(C(F)(F)F)cc1	-10	.	7
C[C@@H]1CN([C@H](C)CO)C(=O)Cc2cc(NS(=O)(=O)c3ccc(Cl)cc3)ccc2O[C@@H]1CN(C)Cc1ccncc1	0	1	76*
C[C@H](CO)N1C[C@H](C)[C@H](CN(C)Cc2ccc(Cl)c(Cl)c2)Oc2ccc(NC(=O)Nc3ccc(F)cc3)cc2CC1=O	-15	.	?
C[C@H](CO)N1C[C@H](C)[C@H](CN(C)C(=O)Nc2cccc3ccccc23)Oc2ncc(C#CC(C)(C)O)cc2C1=O	.	.	-9
C[C@@H]1CCCCO[C@H](CN(C)C(=O)Nc2ccc(C(F)(F)F)cc2)[C@H](C)CN([C@H](C)CO)C(=O)c2cc(NC(=O)c3ccccc3)ccc2O1	.	-1	.
C[C@H]1CN([C@@H](C)CO)C(=O)Cc2cc(NC(=O)CCCCCC(=O)Nc3ccccc3N)ccc2O[C@H]1CN(C)Cc1ccccc1	.	-1	.
C[C@@H]1CN([C@@H](C)CO)C(=O)Cc2cc(NS(=O)(=O)c3ccc(Cl)cc3)ccc2O[C@@H]1CN(C)Cc1ccc(C(=O)Nc2ccccc2N)cc1	.	1	.
COC(=O)CCCCCCC(=O)N/N=C/c1ccc(O)cc1Br	21	-1	14
C[C@@H]1CN([C@@H](C)CO)C(=O)c2cccc(NC(=O)NC3CCCCC3)c2O[C@@H]1CN(C)Cc1ccc(Oc2ccccc2)cc1	-53	.	64*
C=CCNC(=O)[C@H]1[C@@H]2C(=O)O[C@@H](c3ccccc3)[C@@H](c3ccccc3)N2[C@@H](c2ccccc2OCCO)[C@]12C(=O)Nc1ccc(C#CC3=CCCCC3)cc12	.	-1	.
C=CCC/C=N/NC(=O)CCCCCCC(=O)Nc1ccccc1O	4	-1	-5
C[C@@H]1CN([C@@H](C)CO)C(=O)Cc2cc(NC(=O)Nc3ccccc3)ccc2O[C@@H]1CN(C)Cc1ccc(Cl)c(Cl)c1	-50	.	68*
SMILES	INS-1E rescue	A1 apoptosis 2	T cruzi intra
C[C@H](CO)N1C[C@H](C)[C@H](CN(C)Cc2ccc(-c3ccccc3)cc2)Oc2ccc(NC(=O)CCCCCC(=O)Nc3ccccc3N)cc2CC1=O	-10	.	73*
C[C@H]1CN([C@@H](C)CO)C(=O)c2cccc(NC(=O)c3ccncc3)c2O[C@H]1CN(C)Cc1ccc(C(=O)O)cc1	13	1	-30
O=C(NO)c1cccc(C(=O)N/N=C/c2ccncc2Br)c1	-12	-5	-6
COc1ccc(NC(=O)Nc2cccc3c2O[C@@H](CN(C)Cc2ccc(C(F)(F)F)cc2)[C@H](C)CN([C@H](C)CO)C3=O)cc1	-6	.	5
C=CC(CO)NS(=O)(=O)c1ccc(Br)cc1 (stereo not drawn)	.	-1	.
C[C@@H]1CN([C@@H](C)CO)C(=O)c2cccc(NC(=O)c3cnccn3)c2O[C@@H]1CN(C)Cc1ccc(C(=O)Nc2ccccc2N)cc1	35	.	72*
C[C@H]1CN([C@@H](C)CO)C(=O)Cc2cc(NC(=O)Nc3ccc4c(c3)OCO4)ccc2O[C@H]1CN(C)Cc1ccccc1	-6	.	5
C[C@H](CO)N1C[C@H](C)[C@H](CN(C)Cc2ccc(C(=O)Nc3ccccc3N)cc2)Oc2c(NC(=O)C3CC3)cccc2C1=O	-9	.	37
C[C@H](CO)N1C[C@H](C)[C@H](CN(C)CC2CCCCC2)Oc2c(NC(=O)c3nc4ccccc4s3)cccc2C1=O	-31	-1	66*
C[C@@H]1CN([C@@H](C)CO)C(=O)c2cc(NS(=O)(=O)c3ccccc3)ccc2O[C@@H]1CN(C)Cc1ccc(-c2ccccc2)cc1	-59	.	27
O=C(CCCCC(=O)N/N=C/c1ccc(Br)s1)NO	.	-1	.
C[C@@H]1CCCCO[C@H](CN(C)Cc2ccc(Cl)c(Cl)c2)[C@@H](C)CN([C@@H](C)CO)C(=O)c2cc(NC(=O)c3ccccc3)ccc2O1	.	0	.
COC(=O)[C@H](Cc1ccccc1)N1C(=O)O[C@H](Cc2ccccc2)[C@@H]1/C=C/C1CC1	.	0	.
CN(CCO)c1ccc(/C=N/NC(=O)CCCCCCC(=O)Nc2ccccc2O)cc1	0	0	21
COc1ccc([Si](C)(C)[C@@H]2[C@@H](CC(=O)N3CCC[C@H]3CO)O[C@]3(C(=O)N(Cc4ccc(I)cc4)c4ccccc43)[C@H]2C)cc1	.	0	.
O=C(N/N=C/c1cccc(Oc2ccccc2)c1)c1ccccn1	10	.	6
C[C@@H]1CCCCO[C@H](CN(C)S(=O)(=O)c2ccc(F)cc2)[C@@H](C)CN([C@H](C)CO)C(=O)c2cc(NC(=O)Nc3ccc(C(F)(F)F)cc3)ccc2O1	-36	0	64*
C[C@@H]1CN([C@@H](C)CO)C(=O)c2cccc(NC(=O)NC3CCCCC3)c2O[C@H]1CN(C)Cc1ccc(C(F)(F)F)cc1	-6	.	85*
CCOC(=O)[C@@H]1CCCCN1C(=O)C(=O)OC	.	1	.
COc1cc(/C=N/NC(=O)CCCCCCC(=O)Nc2ccccc2O)c(Br)cc1O	11	0	3

High-throughput results (PubChem)
